# Source: ChEMBL document CHEMBL1123757, “Selective thromboxane synthetase inhibitors and antihypertensive agents. New derivatives of 4-hydrazino-5H-pyridazino[4,5-b]indole, 4-hydrazinopyridazino[4,5-a]indole, and related compounds” (J Med Chem, 1987)
# Experiments:
# Rattus norvegicus [1] = assay: Antihypertensive activity in spontaneously hypertensive rats (SHR) measured by percentage fall in arterial pressure (AP) at 25 mg/kg administered perorally at 3 h; type: functional, Artery; details: route oral
# Outline: (§1)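 Oral dosing at 2.5 mL/kg to unanesthetized male and female Okamoto-strain SHR (8 weeks old, 300–350 g, systolic pressure ≥190 mmHg, heart rate 400–650 beats/min), five per dose. Vehicle was normal saline or saline with 0.2% (carboxymethyl)cellulose and 1.0% Tween 80. AP measured on the tail by mechanical transduction at set times; expressed as percentage fall from control.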
# Rattus norvegicus [2] = assay: Antihypertensive activity in spontaneously hypertensive rats (SHR) measured by percentage fall in arterial pressure (AP) at 5 mg/kg administered intraperitoneally at 1 h; type: functional, Artery; details: route intraperitoneal
# Outline: (§2)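 Unanesthetized Okamoto-strain SHR, male and female, 8 weeks old, 300–350 g, systolic pressure ≥190 mmHg, heart rate 400–650 beats/min; five animals per dose. Given ip at 2.5 mL/kg, dissolved or suspended in normal saline or saline with 0.2% (carboxymethyl)cellulose and 1.0% Tween 80. Tail AP and CR recorded by mechanical transduction at set times; reported as percentage fall from control.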
# Rattus norvegicus [3] = assay: Antihypertensive activity in spontaneously hypertensive rats (SHR) measured by percentage fall in arterial pressure (AP) at 5 mg/kg administered intraperitoneally at 24 h; type: functional, Artery; details: route intraperitoneal; outline: as §2
# Rattus norvegicus [4] = assay: Antihypertensive activity in spontaneously hypertensive rats (SHR) measured by percentage fall in arterial pressure (AP) at 5 mg/kg administered intraperitoneally at 5 h; type: functional, Artery; details: route intraperitoneal; outline: as §2
# Rattus norvegicus [5] = assay: Antihypertensive activity in spontaneously hypertensive rats (SHR) measured by percentage fall in arterial pressure (AP) at 5 mg/kg administered perorally at 1 h; type: functional, Artery; details: route oral; outline: as §1
# Rattus norvegicus [6] = assay: Antihypertensive activity in spontaneously hypertensive rats (SHR) measured by percentage fall in arterial pressure (AP) at 5 mg/kg administered perorally at 3 h; type: functional, Artery; details: route oral; outline: as §1
# Rattus norvegicus [7] = assay: Antihypertensive activity in spontaneously hypertensive rats (SHR) measured by percentage fall in arterial pressure (AP) at 25 mg/kg administered intraperitoneally at 5 h; type: functional, Artery; details: route intraperitoneal; outline: as §2
# Rattus norvegicus [8] = assay: Antihypertensive activity in spontaneously hypertensive rats (SHR) measured by percentage fall in arterial pressure (AP) at 25 mg/kg administered perorally at 1 h; type: functional, Artery; details: route oral; outline: as §1
# Rattus norvegicus [9] = assay: Antihypertensive activity in spontaneously hypertensive rats (SHR) measured by percentage fall in cardiac rhythm (CR) at 1 mg/kg administered intraperitoneally at 24 h; type: functional, Heart; details: route intraperitoneal; outline: as §2
# Rattus norvegicus [10] = assay: Antihypertensive activity in spontaneously hypertensive rats (SHR) measured by percentage fall in cardiac rhythm (CR) at 1 mg/kg administered intraperitoneally at 3 h; type: functional, Heart; details: route intraperitoneal; outline: as §2
# Rattus norvegicus [11] = assay: Antihypertensive activity in spontaneously hypertensive rats (SHR) measured by percentage fall in cardiac rhythm (CR) at 1 mg/kg administered intraperitoneally at 5 h; type: functional, Heart; details: route intraperitoneal; outline: as §2
# Rattus norvegicus [12] = assay: Antihypertensive activity in spontaneously hypertensive rats (SHR) measured by percentage fall in cardiac rhythm (CR) at 5 mg/kg administered perorally at 1 h; type: functional, Heart; details: route oral
# Outline: (§3)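 Conscious SHR (Okamoto strain), 8 weeks old, male and female, 300–350 g, systolic BP ≥190 mmHg, CR 400–650 beats/min. Given ip or po at 2.5 mL/kg in normal saline or saline with 0.2% (carboxymethyl)cellulose and 1.0% Tween 80. Tail AP and CR recorded by mechanical transduction at 1, 3, 5 and 24 h, five animals per dose. Effect expressed as % fall versus control.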
# Rattus norvegicus [13] = assay: Antihypertensive activity in spontaneously hypertensive rats (SHR) measured by percentage fall in arterial pressure (AP) at 1 mg/kg administered intraperitoneally at 1 h; type: functional, Artery; details: route intraperitoneal; outline: as §2
# Rattus norvegicus [14] = assay: Antihypertensive activity in spontaneously hypertensive rats (SHR) measured by percentage fall in cardiac rhythm (CR) at 5 mg/kg administered intraperitoneally at 5 h; type: functional, Heart; details: route intraperitoneal; outline: as §3
# Homo sapiens [15] = organism: Homo sapiens; assay: In vitro inhibition of platelet aggregation induced by ADP-II (PRP incubated for 5 minutes at 37 degree C) at 10e-5 M; type: functional
# Outline: (§4)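 Human venous blood anticoagulated with 3.8% sodium citrate (1:9). PRP from centrifugation at 800 rpm for 10 min at room temperature. Count adjusted with PPP to […]. Compound in saline with 10% ethylene glycol is added to PRP and incubated at 37 °C before the agonist. Agonists: ADP 2×10^-5 M, AA 0.6 mM, PGH2 2.8 μM, adrenaline 0.6 μM. Born absorbance aggregometry; n = 5.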
# Homo sapiens [16] = organism: Homo sapiens; assay: In vitro inhibition of platelet aggregation induced by ADP-II (PRP incubated for 60 minutes at 37 degree C) at 10e-5 M; type: functional; details: 1 h; outline: as §4
# Rattus norvegicus [17] = assay: Percent fall in systolic blood pressure, directly measured on carotid (iv on the jugular vein) of spontaneously hypertensive rats at 1 mg/kg after 10 minutes; type: functional, Artery
# Outline: (§5)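 Anesthetized (sodium pentobarbital, 70 mg/kg) male and female Okamoto SHR, 8 weeks old, 300–350 g. Given iv into the jugular vein in normal saline. Arterial pressure and cardiac rhythm are recorded directly from the carotid by polygraph at set times after dosing. Each is expressed as percent change from the pre-dose control value.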
# Rattus norvegicus [18] = assay: Percent fall in systolic blood pressure, directly measured on carotid (iv on the jugular vein) of spontaneously hypertensive rats at 1 mg/kg after 15 minutes; type: functional, Artery; outline: as §5
# Rattus norvegicus [19] = assay: Percent fall in systolic blood pressure, directly measured on carotid (iv on the jugular vein) of spontaneously hypertensive rats at 1 mg/kg after 30 minutes; type: functional, Artery; outline: as §5
# Rattus norvegicus [20] = assay: Percent fall in systolic blood pressure, directly measured on carotid (iv on the jugular vein) of spontaneously hypertensive rats at 1 mg/kg after 5 minutes; type: functional, Artery; outline: as §5
# Rattus norvegicus [21] = assay: Percent fall in systolic blood pressure, directly measured on carotid (iv on the jugular vein) of spontaneously hypertensive rats at 1 mg/kg after 60 minutes; type: functional, Artery; outline: as §5
# Rattus norvegicus [22] = assay: Percent fall in systolic blood pressure, directly measured on carotid (iv on the jugular vein) of spontaneously hypertensive rats at 1 mg/kg after 75 minutes; type: functional, Artery; outline: as §5
# Rattus norvegicus [23] = assay: Percent fall in systolic blood pressure, directly measured on carotid (iv on the jugular vein) of spontaneously hypertensive rats at 1 mg/kg after 90 minutes; type: functional, Artery; outline: as §5
# Rattus norvegicus [24] = assay: Antihypertensive activity in spontaneously hypertensive rats (SHR) measured by percentage fall in cardiac rhythm (CR) at 1 mg/kg administered intraperitoneally at 1 h; type: functional, Heart; details: route intraperitoneal; outline: as §2
# Rattus norvegicus [25] = assay: Antihypertensive activity in spontaneously hypertensive rats (SHR) measured by percentage fall in cardiac rhythm (CR) at 25 mg/kg administered intraperitoneally at 24 h; type: functional, Heart; details: route intraperitoneal; outline: as §2
# Rattus norvegicus [26] = assay: Antihypertensive activity in spontaneously hypertensive rats (SHR) measured by percentage fall in cardiac rhythm (CR) at 25 mg/kg administered intraperitoneally at 3 h; type: functional, Heart; details: route intraperitoneal; outline: as §2
# Rattus norvegicus [27] = assay: Antihypertensive activity in spontaneously hypertensive rats (SHR) measured by percentage fall in cardiac rhythm (CR) at 25 mg/kg administered intraperitoneally at 5 h; type: functional, Heart; details: route intraperitoneal; outline: as §3
# Rattus norvegicus [28] = assay: Antihypertensive activity in spontaneously hypertensive rats (SHR) measured by percentage fall in cardiac rhythm (CR) at 25 mg/kg administered perorally at 1 h; type: functional, Heart; details: route oral; outline: as §3
# Rattus norvegicus [29] = assay: Antihypertensive activity in spontaneously hypertensive rats (SHR) measured by percentage fall in arterial pressure (AP) at 1 mg/kg administered intraperitoneally at 3 h; type: functional, Artery; details: route intraperitoneal; outline: as §2
# Rattus norvegicus [30] = assay: Antihypertensive activity in spontaneously hypertensive rats (SHR) measured by percentage fall in arterial pressure (AP) at 25 mg/kg administered intraperitoneally at 1 h; type: functional, Artery; details: route intraperitoneal; outline: as §2
# Rattus norvegicus [31] = assay: Antihypertensive activity in spontaneously hypertensive rats (SHR) measured by percentage fall in arterial pressure (AP) at 25 mg/kg administered intraperitoneally at 24 h; type: functional, Artery; details: route intraperitoneal; outline: as §2
# Rattus norvegicus [32] = assay: Antihypertensive activity in spontaneously hypertensive rats (SHR) measured by percentage fall in arterial pressure (AP) at 25 mg/kg administered intraperitoneally at 3 h; type: functional, Artery; details: route intraperitoneal; outline: as §2
# Rattus norvegicus [33] = assay: Antihypertensive activity in spontaneously hypertensive rats (SHR) measured by percentage fall in arterial pressure (AP) at 5 mg/kg administered intraperitoneally at 3 h; type: functional, Artery; details: route intraperitoneal; outline: as §2
# Rattus norvegicus [34] = assay: Percent fall in systolic blood pressure, directly measured on carotid (iv on the jugular vein) of spontaneously hypertensive rats at 1 mg/kg after 45 minutes; type: functional, Artery; outline: as §5
smiles,measurement,setting,value
CCOc1ccc2[nH]c3c(NN)nncc3c2c1.Cl,Decrease in AP,Rattus norvegicus [1],5%
same,Decrease in AP,Rattus norvegicus [2],59%
same,Decrease in AP,Rattus norvegicus [3],12%
same,Decrease in AP,Rattus norvegicus [4],32%
same,Decrease in AP,Rattus norvegicus [5],15%
same,Decrease in AP,Rattus norvegicus [6],10%
same,Decrease in AP,Rattus norvegicus [7],51%
same,Decrease in AP,Rattus norvegicus [8],16%
same,Decrease in CR,Rattus norvegicus [9],10%
same,Decrease in CR,Rattus norvegicus [10],-5%
same,Decrease in CR,Rattus norvegicus [11],-10%
same,Decrease in CR,Rattus norvegicus [12],-11%
same,Decrease in AP,Rattus norvegicus [13],29%
same,Decrease in CR,Rattus norvegicus [14],-7%
same,inhibition at 10 µM,Homo sapiens [15],100%
same,inhibition at 10 µM,Homo sapiens [16],100%
same,Decrease in blood pressure,Rattus norvegicus [17],18%
same,Decrease in blood pressure,Rattus norvegicus [18],20%
same,Decrease in blood pressure,Rattus norvegicus [19],32%
same,Decrease in blood pressure,Rattus norvegicus [20],16%
same,Decrease in blood pressure,Rattus norvegicus [21],41%
same,Decrease in blood pressure,Rattus norvegicus [22],32%
same,Decrease in blood pressure,Rattus norvegicus [23],25%
same,Decrease in CR,Rattus norvegicus [24],6%
same,Decrease in CR,Rattus norvegicus [25],-11%
same,Decrease in CR,Rattus norvegicus [26],-17%
same,Decrease in CR,Rattus norvegicus [27],-20%
same,Decrease in CR,Rattus norvegicus [28],11%
same,Decrease in AP,Rattus norvegicus [29],10%
same,Decrease in AP,Rattus norvegicus [30],57%
same,Decrease in AP,Rattus norvegicus [31],34%
same,Decrease in AP,Rattus norvegicus [32],57%
same,Decrease in AP,Rattus norvegicus [33],37%
same,Decrease in blood pressure,Rattus norvegicus [34],36%
